Data as given in ChEMBL document CHEMBL5712922, “Synergistic effects of type I PRMT and PARP inhibitors against non-small cell lung cancer cells” (Clin Epigenetics, 2021).
Activity calls are given as the source filed them. The rule behind the calls is not given here.

Key:
A549 [1] = assay: Antiproliferative against human A549 cells expressing MTAP clone 2 assessed as […] treated for 7 days with replenishment of medium for every 48 hrs by MTT assay (reference value: 4.4 uM); assay type: functional, cell-based
A549 [2] = assay: Induction of DNA damage in human A549 cells assessed as increase in stained cells at 2 uM for 7 days by gamma-H2AX analysis (reference value: 3.9%); assay type: functional; conditions: time 7 day
Method in brief: (§1)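 A549 cells grown on coverslips under MTT treatment conditions (inhibitors replenished every 48 h) for 7 days with MS023 (0.2–2 µM) and/or BMN-673 (50 nM); fixed in 4% paraformaldehyde, Triton-permeabilized, stained with anti-γ-H2AX (1:1000, 16 h, 4 °C) and Alexa488 secondary, DAPI counterstain. ≥200 cells imaged; fraction with >5 foci reported; unpaired t tests.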

HCC4006 [3] = assay: Antiproliferative against human HCC4006 cells expressing MTAP clone 1 assessed as […] treated for 7 days with replenishment of medium for every 48 hrs by MTT assay (reference value: 0.24 uM); assay type: functional, cell-based
Method in brief: (§2)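 Parental, empty-vector (pLoc) or MTAP-re-expressing lentiviral clone cells (blasticidin 3 µg/ml selected) seeded day 0; MS023 (0.2–2 μM final) and/or BMN-673 (0.3–50 nM final) or DMSO added after 16 h, replenished with medium every 48 h. Day 7: MTT reagent 3 h at 37 °C, solvent, absorbance 590 nm; triplicates; percent death = 1 − (treated/DMSO).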

A549 [4] = assay: Induction of DNA damage in human A549 cells at 2 uM for 7 days by gamma-H2AX analysis; assay type: functional, cell-based; conditions: time 7.0 day; method in brief: as §1
A549 [5] = assay: Antiproliferative against human A549 cells assessed as reduction in cell viability at 16.5 uM for 24 hrs relative to control; assay type: functional
Method in brief: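 A549 cells exposed to MS023 for 24 h in dose–response; viability read by flow cytometry with Viacount dye reagent distinguishing viable, pre-apoptotic and dead cells.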

HCC4006 [6] = assay: Antiproliferative against human HCC4006 cells expressing MTAP clone 2 assessed as […] treated for 7 days with replenishment of medium for every 48 hrs by MTT assay (reference value: 0.24 uM); assay type: functional, cell-based; method in brief: as §2
A549 [7] = assay: Antiproliferative against human A549 cells expressing MTAP clone 1 assessed as […] treated for 7 days with replenishment of medium for every 48 hrs by MTT assay (reference value: 4.4 uM); assay type: functional, cell-based; method in brief: as §2
A549 [8] = assay: Induction of DNA damage in human A549 cells assessed as increase in stained cells at 0.2 uM for 7 days by gamma-H2AX analysis (reference value: 3.9%); assay type: functional; conditions: time 7 day; method in brief: as §1
SK-LU-1 [9] = assay: Antiproliferative against human SK-LU-1 cells expressing MTAP clone 1 assessed as […] treated for 7 days with replenishment of medium for every 48 hrs by MTT assay (reference value: 16.3 uM); assay type: functional, cell-based
SK-LU-1 [10] = assay: Antiproliferative against human SK-LU-1 cells expressing MTAP clone 2 assessed as […] treated for 7 days with replenishment of medium for every 48 hrs by MTT assay (reference value: 16.3 uM); assay type: functional, cell-based
A549 [11] = assay: Synergistic antiproliferative activity against human A549 cells pretreated with MS023 for 24 hrs followed by compound addition at 10 uM measured after for 24 hrs relative to control; assay type: functional
Method in brief: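 A549 seeded 20K/well; next day 16.5 μM MS023 or DMSO for 24 h, then 181 epigenetic library drugs at 10 μM for 24 h. Viability by Viacount flow cytometry after trypsinization; heat-killed well as total death control. Synergy Index = (monotherapy viability × MS023 viability effect)/combination viability; also synergy percentage (1 − 1/SI)×100.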

A549 [12] = assay: Antiproliferative against human A549 cells assessed as viable cells pretreated with MS023 for 24 hrs followed by compound addition at 10 uM measured after for 24 hrs relative to control; conditions: A549, 24 h, read-out: Activity
A549 [13] = assay: Antiproliferative against human A549 cells expressing MTAP clone 1 assessed as […] treated at 25 to 50 nM for 7 days in presence of MS023 with replenishment of medium for every 48 hrs by MTT assay relative to control; assay type: functional; set-up: scale not given: the % may be the effect or the level left; conditions: dose 25-50 nM, time 7 day
A549 [14] = assay: Antiproliferative against human A549 cells assessed as killed cells at 0.3 nM treated for 7 days in presence of MS023 with replenishment of medium for every 48 hrs by MTT assay relative to control; conditions: time 7 day
PEO4 [15] = assay: Antiproliferative activity against human PEO4 cells expressing BRCA2 mutant at 3.75 to 60 nM; assay type: functional, cell-based; conditions: dose 3.75-60 nM
Method in brief: (§3)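 PEO1 and PEO4 ovarian cells seeded 3,000/well; treated one day after plating with MS023 and/or BMN-673 or DMSO vehicle, medium with inhibitors replenished every 48 h. Six days after first treatment, nuclei stained with Hoechst 33342 (10 µg/ml final, 30 min) and counted by plate imaging; counts normalized to DMSO wells. Combination effect expressed as Bliss score.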

PEO1 [16] = assay: Antiproliferative activity against BRCA2 deficient human PEO1 cells at 3.75 to 60 nM in presence of MS023; assay type: functional, cell-based; conditions: dose 3.75-60 nM; method in brief: as §3
A549 [17] = assay: Induction of cell death in human A549 cells assessed as bliss energy score at 0.3 nM in presence of EPZ 15666 by viacount reagent based analysis; assay type: functional
PEO1 [18] = assay: Antiproliferative activity against BRCA2 deficient human PEO1 cells assessed as bliss energy score at 3.75 to 60 nM in presence of MS023; assay type: functional; conditions: dose 3.75-60 nM; method in brief: as §3
PEO1 [19] = assay: Antiproliferative activity against BRCA2 deficient human PEO1 cells at 3.75 to 60 nM; assay type: functional, cell-based; conditions: dose 3.75-60 nM; method in brief: as §3
A549 [20] = assay: Induction of DNA damage in human A549 cells at 50 nM for 7 days by gamma-H2AX analysis; assay type: functional, cell-based; conditions: time 7.0 day; method in brief: as §1
A549 [21] = assay: Antiproliferative against human A549 cells expressing MTAP clone 2 assessed as […] treated at 25 to 50 nM for 7 days in presence of MS023 with replenishment of medium for every 48 hrs by MTT assay relative to control; assay type: functional; set-up: scale not given: the % may be the effect or the level left; conditions: dose 25-50 nM, time 7 day
A549 [22] = assay: Induction of cell death in human A549 cells at 0.3 nM in presence of 2 uM MS023 by viacount reagent based analysis; assay type: functional
A549 [23] = assay: Induction of cell death in human A549 cells assessed as bliss energy score at 0.3 nM in presence of GSK 591 by viacount reagent based analysis; assay type: functional
A549 [24] = assay: Induction of DNA damage in human A549 cells at 50 nM in presence of MS023 for 7 days by gamma-H2AX analysis; assay type: functional, cell-based; conditions: time 7.0 day; method in brief: as §1
[25] = Antiproliferative activity against human PEO4 cells expressing BRCA2 mutant assessed as bliss energy score at 3.75 to 60 nM in presence of MS023; assay type: functional; conditions: dose 3.75-60 nM; method in brief: as §3
A549 [26] = assay: Induction of DNA damage in human A549 cells assessed as increase in stained cells at 50 nM for 7 days by gamma-H2AX analysis (reference value: 3.9%); assay type: functional; conditions: time 7 day; method in brief: as §1
PEO4 [27] = assay: Antiproliferative activity against human PEO4 cells expressing BRCA2 mutant at 3.75 to 60 nM in presence of MS023; assay type: functional, cell-based; conditions: dose 3.75-60 nM; method in brief: as §3
A549 [28] = assay: Induction of DNA damage in human A549 cells assessed as increase in stained cells at 50 nM for 7 days in presence of MS023 by gamma-H2AX analysis (reference value: 3.9%); assay type: functional; conditions: time 7 day; method in brief: as §1
A549 [29] = assay: Induction of DNA damage in human A549 cells assessed as increase in stained cells at 1 nM for 7 days by gamma-H2AX analysis (reference value: 3.9%); assay type: functional; conditions: time 7 day

Compound: CC(C)Oc1ccc(-c2c[nH]cc2CN(C)CCN)cc1
- IC50 (A549 [1]): 13.4 µM
- Activity (A549 [2]): 27.6%
- IC50 (HCC4006 [3]): 0.47 µM
- Activity (A549 [4]): Active
- Activity (A549 [5]): 23%
- IC50 (HCC4006 [6]): 0.56 µM
- IC50 (A549 [7]): 5.1 µM
- Activity (A549 [8]): 19.6%
- IC50 (SK-LU-1 [9]): 36.7 µM
- IC50 (SK-LU-1 [10]): 41 µM

Compound: CN(C)CC(=O)Nc1ccc2[nH]c(=O)c3ccccc3c2c1.Cl [PJ34]
- Activity (A549 [11]): 21%
- viability at 10 µM (A549 [12]): 54.2%

Compound: CNCc1ccc(-c2[nH]c3cc(F)cc4c3c2CCNC4=O)cc1 [RUCAPARIB]
- Activity (A549 [11]): 24%
- viability at 10 µM (A549 [12]): 54.2%

Compound: Cn1ncnc1[C@H]1c2n[nH]c(=O)c3cc(F)cc(c23)N[C@@H]1c1ccc(F)cc1 [TALAZOPARIB]
- Activity (A549 [13]): 50%
- Activity (A549 [14]): >80%
- Activity (PEO4 [15]): inactive
- Activity (PEO1 [16]): Active
- Activity (A549 [17]): 13.506
- Activity (PEO1 [18]): 17.98
- Activity (PEO1 [19]): Active
- Activity (A549 [20]): Active
- Activity (A549 [21]): 50%
- Activity (A549 [22]): Active
- Activity (A549 [23]): 19.892
- Activity (A549 [24]): Active
- Activity [25]: 21.64
- Activity (A549 [26]): 40.4%
- Activity (PEO4 [27]): Active
- Activity (A549 [28]): 69.5%
- Activity (A549 [29]): 24.8%

Compound: NC(=O)c1ccc(I)c([N+](=O)[O-])c1 [INIPARIB]
- Activity (A549 [11]): 15%
- viability at 10 µM (A549 [12]): 54.2%

Compound: C[C@]1(c2nc3c(C(N)=O)cccc3[nH]2)CCCN1 [VELIPARIB]
- Activity (A549 [11]): 98%
- viability at 10 µM (A549 [12]): 54.2%

Compound: Cc1ccc(S(=O)(=O)O)cc1.NC(=O)c1cccc2cn(-c3ccc([C@@H]4CCCNC4)cc3)nc12
- Activity (A549 [11]): 11%
- viability at 10 µM (A549 [12]): 54.2%

Compound: COC1CCN(C(=O)c2cc(Cc3n[nH]c(=O)c4ccccc34)ccc2F)CC1 [AZD2461]
- Activity (A549 [11]): 67%
- viability at 10 µM (A549 [12]): 54.2%
